Kir21 block = inhibitors of mouse Kir2.1 inward-rectifier potassium channel. P35561. HEK293-Kir2.1, FluxOR thallium flux fluorescence; stronger effect = lower value. B-score at 10 µM. 310,000 compounds, 0.85% hits;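 active = fluorescence ratio B-score at or below minus 3 SD of library scores, with starting-brightness B-score within 2 SD, cut at about -4.2 in these data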;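 also: channel flux triggered by added potassium and thallium sulfate stimulus; B-score of peak minus minimum fluorescence over baseline after thallium stimulus; more negative B-score means stronger Kir2.1 block with less thallium influx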
KCNQ1 block = blocks the human KCNQ1 potassium channel; B-score at 10 µM; P51787; 310,000 compounds, 1.3% hits; CHO-K1 KCNQ1, FluxOR thallium flux fluorescence; stronger effect = higher value;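 active = compounds whose thallium flux B-score, printed positive for inhibition, exceeds three library SD while starting fluorescence stays within three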;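 also: channel opened by potassium depolarization with thallium stimulus after 20 min compound exposure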
KCNK3 block = human KCNK3 channel inhibition, primary screen. O14649. CHO-KCNK3 thallium flux, FluxOR fluorescence; stronger effect = lower value. B-score at 10 µM. 340,000 compounds, 0.84% hits. AID 602410;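 active = B-score under library mean minus 4 SD, starting fluorescence ratio at most library mean plus 5 SD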;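 also: more negative B-score means stronger inhibition of thallium flux through KCNK3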
Target sequence (O14649 whole entry, looked up): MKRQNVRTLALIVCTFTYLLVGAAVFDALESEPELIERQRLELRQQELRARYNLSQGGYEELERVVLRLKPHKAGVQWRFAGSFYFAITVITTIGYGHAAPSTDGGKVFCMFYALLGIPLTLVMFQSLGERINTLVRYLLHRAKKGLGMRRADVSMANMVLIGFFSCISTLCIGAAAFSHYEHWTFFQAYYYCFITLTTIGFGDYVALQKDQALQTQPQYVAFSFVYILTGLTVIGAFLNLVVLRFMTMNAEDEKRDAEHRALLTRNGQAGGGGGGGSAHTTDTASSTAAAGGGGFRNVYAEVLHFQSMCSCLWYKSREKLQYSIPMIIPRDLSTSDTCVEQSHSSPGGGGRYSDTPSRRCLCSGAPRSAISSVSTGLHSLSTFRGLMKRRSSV
KCNQ1 pot = potentiators or activators of human KCNQ1 potassium channel; P51787; CHO-K1 KCNQ1, thallium flux FluxOR fluorescence; stronger effect = higher value; B-score at 10 µM; 310,000 compounds, 0.35% hits; AID 2648;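 active = fluorescence ratio B-score, a plate-corrected score, at least three library SD, with initial intensity B-score within 5 SD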
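assay system = KCNQ1-transfected CHO-K1 cells | medium = assay buffer with matched DMSO | probe or stimulus = depolarizing K+/Tl+ stimulus, K2SO4 and Tl2SO4 each 12.5 mM in 5x stock | dosing = single dose | incubation = dye 90 min, compound 20 min, room temperature | detection = kinetic FluxOR fluorescence, 10 s baseline plus 110 s post-stimulus | evaluation = ratio B score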
hERG rescue = compounds protecting human hERG from proarrhythmic drug block; Q12809; CHO-hERG, FluxOR thallium flux, dofetilide IC70 present; activation (rescue from dofetilide block), less the hit threshold, % at 10 µM; AID 1511; 310,000 compounds, 0.51% hits;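 active = activation above the mean of controls blocked by dofetilide plus 5 SD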;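 also: thallium influx through hERG after potassium depolarization seen as dye fluorescence rise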
KCNK9 inh = blocks the human KCNK9 two-pore domain potassium channel | 310,000 compounds, 1.2% hits | HEK293 KCNK9, FluxOR thallium flux fluorescence; stronger effect = lower value | B-score at 10 µM;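 active = ratio B-score over 3 SD below the library mean, with starting fluorescence within 5 SD of its mean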;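 also: negative B-score means less thallium flux so channel inhibition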
* = called active by the depositor. Sampled rows, rich in hits. Any-hit rate of the full collection: about 3.7%.

Results for CN(C1CCCCC1)S(=O)(=O)c1ccc2[nH]c(=O)oc2c1 ?
Kir21 block: -0.03; KCNQ1 block: inactive; KCNK3 block: inactive; KCNQ1 pot: inactive; hERG rescue: -11.2; KCNK9 inh: inactive

Results for COc1cc(NC(=O)CSCc2cnn(-c3ccccc3)c2-n2cccc2)cc(OC)c1 ?
Kir21 block: -1.5; KCNQ1 block: inactive; KCNK3 block: inactive; KCNQ1 pot: inactive; hERG rescue: -4.5; KCNK9 inh: inactive

What do the screens show for `O=C(O)Cc1ccc(NC(=O)C2CC=CCC2C(=O)O)cc1` (centres undefined)?
Kir21 block: 0.19; KCNQ1 block: inactive; KCNQ1 pot: inactive; hERG rescue: 8.7*; KCNK9 inh: inactive

How did Cn1cnc([N+](=O)[O-])c1S(=O)(=O)c1ccc(Cl)cc1 do in these assays?
Kir21 block: -6.83*; KCNQ1 block: inactive; KCNK3 block: inactive; KCNQ1 pot: inactive; hERG rescue: -1.7; KCNK9 inh: inactive

What do the screens show for `Nc1nc(SCc2ccc(Br)cc2)c2ncn(C3OC(CO)C(O)C3O)c2n1` (centres undefined)?
KCNK3 block: inactive

How did CC1(c2ccccc2)CC(C)(C)N2C(=O)/C(=C3\SC(=S)NC3=O)c3cccc1c32 (centres undefined) do in these assays?
Kir21 block: -1.47; KCNQ1 block: inactive; KCNK3 block: inactive; KCNQ1 pot: 81*; hERG rescue: -6.4; KCNK9 inh: inactive

How did Cn1ncc(N=Cc2c(O)ccc3ccccc23)c1C(=O)Nc1cccc(Cl)c1 do in these assays?
Kir21 block: 0.07; KCNQ1 block: inactive; KCNK3 block: inactive; KCNQ1 pot: inactive; hERG rescue: -9.2; KCNK9 inh: -7.43*

How did CCn1nc(C)cc1-c1nnc(Sc2ncc([N+](=O)[O-])s2)n1C do in these assays?
Kir21 block: -2.12; KCNQ1 block: 11*; KCNK3 block: inactive; KCNQ1 pot: inactive; hERG rescue: -26.4; KCNK9 inh: inactive

What do the screens show for `Cc1ccc(NS(=O)(=O)c2cc(C(=O)Nc3cccc([N+](=O)[O-])c3)ccc2C)cc1`?
Kir21 block: 0.14; KCNQ1 block: inactive; KCNK3 block: inactive; KCNQ1 pot: inactive; hERG rescue: -2.8; KCNK9 inh: -6.77*

What do the screens show for `O=C(Nc1cc(C(F)(F)F)ccc1-n1cnc2ccccc21)c1ccccc1`?
Kir21 block: 0; KCNQ1 block: inactive; KCNK3 block: inactive; KCNQ1 pot: inactive; hERG rescue: -5.1; KCNK9 inh: inactive

How did COC(=O)c1ccc(C(=O)OC)c(NC(=O)CCC(=O)O)c1 do in these assays?
Kir21 block: 0.63; KCNQ1 block: inactive; KCNK3 block: inactive; KCNQ1 pot: inactive; hERG rescue: -9.9; KCNK9 inh: inactive

How did COc1cc(/C=C(/C(=O)c2cccs2)c2nc3ccccc3[nH]2)ccc1O do in these assays?
Kir21 block: -4.41*; KCNQ1 block: inactive; KCNK3 block: inactive; KCNQ1 pot: inactive; hERG rescue: -18.6; KCNK9 inh: inactive

What do the screens show for `CNC(=O)/C(C#N)=C/c1cccc(Oc2ccccc2)c1`?
Kir21 block: -5.09*; KCNQ1 block: inactive; KCNK3 block: inactive; KCNQ1 pot: inactive; hERG rescue: -13.2; KCNK9 inh: inactive

Results for CCN(Cc1ccccc1)C(=O)c1oc2ccc(C)cc2c1C ?
Kir21 block: 0.13; KCNQ1 block: inactive; KCNK3 block: inactive; KCNQ1 pot: inactive; hERG rescue: 5.0*; KCNK9 inh: inactive

How did N#CCCN1CCN(C(=S)c2ccc(-c3cc(Cl)ccc3Cl)o2)CC1 do in these assays?
Kir21 block: 1.24; KCNQ1 block: inactive; KCNK3 block: inactive; KCNQ1 pot: inactive; hERG rescue: -3.6; KCNK9 inh: -7.8*

Results for Cc1ccc(C(=O)Nc2cccc(C(=O)NCc3ccccc3)c2)o1 ?
Kir21 block: -0.74; KCNQ1 block: inactive; KCNK3 block: inactive; KCNQ1 pot: inactive; hERG rescue: -10.1; KCNK9 inh: inactive

Results for CN(C)c1nc(C#N)nc(N(C)C)n1 ?
Kir21 block: -0.16; KCNQ1 block: inactive; KCNK3 block: inactive; KCNQ1 pot: inactive; hERG rescue: 10.1*; KCNK9 inh: inactive

What do the screens show for `Cc1ncsc1C(=O)N1N=C2/C(=C/c3ccccc3)CCCC2C1c1ccccc1` (centres undefined)?
Kir21 block: 0.81; KCNQ1 block: 7*; KCNK3 block: inactive; KCNQ1 pot: inactive; hERG rescue: -16.9; KCNK9 inh: -7.6*

What do the screens show for `Cn1c(=O)c(C(=O)NCCc2ccccc2)c(O)c2ccccc21`?
Kir21 block: 0.1; KCNQ1 block: inactive; KCNK3 block: inactive; KCNQ1 pot: inactive; hERG rescue: -1.6; KCNK9 inh: inactive

Results for CCN(CC)c1ccc(NC(=O)c2ccco2)cc1 ?
Kir21 block: 0; KCNQ1 block: inactive; KCNK3 block: inactive; KCNQ1 pot: inactive; hERG rescue: -10.1; KCNK9 inh: inactive

How did Cc1[nH]c(-c2ccccn2)nc(=S)c1Cl do in these assays?
Kir21 block: 2.59; KCNQ1 block: inactive; KCNK3 block: inactive; KCNQ1 pot: 41*; hERG rescue: 51.7*; KCNK9 inh: inactive

Results for COC(=O)CCCCCCCC(=O)Nc1nnc(C(F)(F)F)s1 ?
Kir21 block: 1.04; KCNQ1 block: inactive; KCNK3 block: inactive; KCNQ1 pot: inactive; hERG rescue: -6.2; KCNK9 inh: inactive

What do the screens show for `CCOc1ccc(C(=O)Nc2cc(C)on2)cc1OCC`?
Kir21 block: -0.48; KCNQ1 block: inactive; KCNK3 block: inactive; KCNQ1 pot: inactive; hERG rescue: 4.9*; KCNK9 inh: inactive

What do the screens show for `Cc1nc2c3cc(F)ccc3n(Cc3ccccc3)c2s1`?
Kir21 block: 3.14; KCNQ1 block: inactive; KCNK3 block: inactive; KCNQ1 pot: inactive; hERG rescue: -0.7; KCNK9 inh: inactive

Results for O=C(c1ccccc1)c1ccc(OCC(O)CNCc2cccc(Cl)c2)cc1 (centres undefined) ?
Kir21 block: -8.4*; KCNQ1 block: inactive; KCNK3 block: inactive; KCNQ1 pot: inactive; hERG rescue: -17.1; KCNK9 inh: inactive

Results for C[C@H](NC(=O)c1nc[nH]c1C(=O)NCCCCCNC(=O)OC(C)(C)C)C(=O)OCc1ccccc1 ?
Kir21 block: 1.95; KCNQ1 block: inactive; KCNK3 block: inactive; KCNQ1 pot: inactive; hERG rescue: -26.0; KCNK9 inh: inactive
